According to ChEMBL document CHEMBL1138683 (J Med Chem, 2004):

Columns and labels:
[1] = Anti convulsant activity administered intra peritoneally to mouse for toxicity at 0.5 hr with dose of 100 mg/kg; 0/8= No of animals exhibiting toxicity /No of animals tested; format: organism-based; design: dose 100 mg/kg; conditions: in vivo, ip
Rattus norvegicus [2] = test: Anticonvulsant activity after oral administration of 223 mg/kg dose after 1 hr in rats; ++++ means 100% of the animals protected; format: functional, organism-based; design: dose 223 mg/kg
Procedure, shortened: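 Oral dosing of rats at a single dose, compound dissolved or suspended in 0.5% methylcellulose. Protection in the MES or scMet test checked 15 min, 30 min, 1 h, 2 h and 4 h after dosing. Scored as 25/50/75/100% of animals protected (+ to ++++), – for none.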

[3] = Anti convulsant activity administered intra peritoneally to mouse for toxicity at 4 hr with dose of 100 mg/kg; 0/4= No of animals exhibiting toxicity /No of animals tested; format: organism-based; design: dose 100 mg/kg; conditions: in vivo, ip
Mus musculus [4] = test: Anti convulsant activity administered intra peritoneally to mouse at maximal electroshock test at 4 hr after the drug administered with dose of 300 mg/kg; 1/1= No of animals protected /No of animals tested; format: functional
Mus musculus [5] = test: Anti convulsant activity administered intra peritoneally to mouse at maximal electroshock test at 4 hr after the drug administered with dose of 30 mg/kg; 0/1= No of animals protected /No of animals tested; format: functional
[6] = Anti convulsant activity administered intra peritoneally to mouse for toxicity at 0.5 hr with dose of 300 mg/kg; 4/4= No of animals exhibiting toxicity /No of animals tested; format: organism-based; design: dose 300 mg/kg; conditions: in vivo, ip
Mus musculus [7] = test: Anti convulsant activity administered intra peritoneally to mouse for subcutaneous metrazol test at 0.5 hr with dose of 100 mg/kg; 0/1= No of animals protected /No of animals tested; format: functional
[8] = Anti convulsant activity administered intra peritoneally to mouse for toxicity at 0.5 hr with dose of 30 mg/kg; 0/4= No of animals exhibiting toxicity /No of animals tested; format: organism-based; design: dose 30 mg/kg; conditions: in vivo, ip
Rattus norvegicus [9] = test: Anticonvulsant activity after oral administration of 30 mg/kg dose after 4 hr in rats; - means 25% of the animal protected; format: functional, organism-based; design: dose 30 mg/kg
Mus musculus [10] = test: Anti convulsant activity administered intra peritoneally to mouse at maximal electroshock test at 0.5 hr after the drug administered with dose of 300 mg/kg; 1/1= No of animals protected /No of animals tested; format: functional
Mus musculus [11] = test: Anti convulsant activity administered intra peritoneally to mouse for subcutaneous metrazol test at 0.5 h with dose of 300 mg/kg; 0/1= No of animals protected /No of animals tested; format: functional
Mus musculus [12] = test: Anti convulsant activity administered intra peritoneally to mouse for subcutaneous metrazol test at 4 hr after the drug administered with dose of 30 mg/kg; 0/1= No of animals protected /No of animals tested; format: functional; conditions: route intraperitoneal
Mus musculus [13] = test: Anti convulsant activity administered intra peritoneally to mouse at maximal electroshock test at 4 hr after the drug administered with dose of 100 mg/kg; 0/3= No of animals protected /No of animals tested; format: functional
[14] = Anti convulsant activity administered intra peritoneally to mouse for toxicity at 4 hr with dose of 30 mg/kg; 0/2= No of animals exhibiting toxicity /No of animals tested; format: organism-based; design: dose 30 mg/kg; conditions: in vivo, ip
[15] = Anti convulsant activity administered intra peritoneally to mouse for toxicity at 4 hr with dose of 300 mg/kg; 2/2= No of animals exhibiting toxicity /No of animals tested; format: organism-based; design: dose 300 mg/kg; conditions: in vivo, ip
[16] = Toxicity after oral administration of 50 mg/kg dose in rats; ++ means 50% of the animals exhibiting toxicity; format: organism-based; design: dose 50 mg/kg, route oral; conditions: rat, in vivo
Procedure, shortened: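 Rats dosed orally with compound dissolved or suspended in 0.5% methylcellulose (0.04 mL per 10 g body weight). Anticonvulsant protection (MES or scMet) and toxicity scored at 15 min, 30 min, 1 h, 2 h and 4 h after dosing. Graded in steps of 25% of animals protected or showing toxicity.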

Mus musculus [17] = test: Anti convulsant activity administered intra peritoneally to mouse at maximal electroshock test at 0.5 h after the drug administered with dose of 30 mg/kg; 0/1= No of animals protected /No of animals tested; format: functional
Mus musculus [18] = test: Anti convulsant activity administered intra peritoneally to mouse at maximal electroshock test at 0.5 hr after the drug administered with dose of 100 mg/kg; 0/3= No of animals protected /No of animals tested; format: functional
Mus musculus [19] = test: Anti convulsant activity administered intra peritoneally to mouse for subcutaneous metrazol test at 4 hr with dose of 300 mg/kg; 0/1= No of animals protected /No of animals tested; format: functional
Mus musculus [20] = test: Anti convulsant activity administered intra peritoneally to mouse for subcutaneous metrazol test at 0.5 hr with dose of 30 mg/kg; 0/1= No of animals protected /No of animals tested; format: functional
Mus musculus [21] = test: Anti convulsant activity administered intra peritoneally to mouse for subcutaneous metrazol test at 4 hr after the drug administered with dose of 100 mg/kg; 0/1= No of animals protected /No of animals tested; format: functional
[22] = Anti convulsant activity administered intra peritoneally to mouse for toxicity at 0.5 hr with dose of 300 mg/kg; 1/4= No of animals exhibiting toxicity /No of animals tested; format: organism-based; design: dose 300 mg/kg; conditions: in vivo, ip
Mus musculus [23] = test: Anti convulsant activity administered intra peritoneally to mouse at maximal electroshock test at 0.5 h after the drug administered with dose of 300 mg/kg; 0/1= No of animals protected /No of animals tested; format: functional
[24] = Anti convulsant activity administered intra peritoneally to mouse for toxicity at 4 hr with dose of 300 mg/kg; 0/2= No of animals exhibiting toxicity /No of animals tested; format: organism-based; design: dose 300 mg/kg; conditions: in vivo, ip
Mus musculus [25] = test: Anti convulsant activity administered intra peritoneally to mouse at maximal electroshock test at 4 hr after the drug administered with dose of 300 mg/kg; 0/1= No of animals protected /No of animals tested; format: functional
Mus musculus [26] = test: Anticonvulsant activity administered intra peritoneally to mouse for the protective index of toxicity by maximal electroshock test; T D50/ED50; format: functional
Rattus norvegicus [27] = test: Anticonvulsant activity administered orally to rat for the protective index of toxicity by maximal electroshock test; TD50/ED50; format: functional
[28] = Anticonvulsant activity administered intra peritoneally to mouse for toxicity; conditions: in vivo, ip
Rattus norvegicus [29] = test: Anticonvulsant activity administered orally to rat for protective index of subcutaneous metrazol test; format: functional
Mus musculus [30] = test: Anticonvulsant activity administered intra peritoneally to mouse for protective index of subcutaneous metrazol test; format: functional

CCNC(=O)C1C(C)(C)C1(C)C
Toxicity [1]: 0
Activity (Rattus norvegicus [2]): 100% of the animals protected
Toxicity [3]: 0
Activity (Mus musculus [4]): 1
Activity (Mus musculus [5]): 0
Toxicity [6]: 4
Activity (Mus musculus [7]): 0
Toxicity [8]: 0
Activity (Rattus norvegicus [9]): 100% of the animals protected
Activity (Mus musculus [10]): 1
Activity (Mus musculus [11]): 1
Activity (Mus musculus [12]): 0
Activity (Mus musculus [13]): 0
Toxicity [14]: 0
Toxicity [15]: 2
Toxicity [16]: 50% of the animals exhibiting toxicity
Activity (Mus musculus [17]): 0
Activity (Mus musculus [18]): 0
Activity (Mus musculus [19]): 0
Activity (Mus musculus [20]): 0
Activity (Mus musculus [21]): 0

CC1(C)C(C(=O)NO)C1(C)C
Toxicity [1]: 0
Toxicity [3]: 0
Toxicity [22]: 1
Activity (Mus musculus [5]): 0
Toxicity [8]: 0
Activity (Mus musculus [23]): 0
Activity (Mus musculus [11]): 0
Toxicity [24]: 0
Activity (Mus musculus [12]): 0
Activity (Mus musculus [13]): 0
Toxicity [14]: 0
Activity (Mus musculus [17]): 0
Activity (Mus musculus [18]): 0
Activity (Mus musculus [19]): 0
Activity (Mus musculus [20]): 0
Activity (Mus musculus [21]): 0
Activity (Mus musculus [25]): 0

CNC(=O)C1C(C)(C)C1(C)C
Ratio (Mus musculus [26]): 1.6
Ratio (Rattus norvegicus [27]): 2
TD50 [28]: 153 mg/kg
Activity (Rattus norvegicus [29]): 3.6
Activity (Mus musculus [30]): 3.9
